Experimental data collected from several papers.
Lines come from different studies, so protocols differ.
Target: Serine/threonine-protein kinase N1 (PKN1, Homo sapiens, UniProt Q16512)

CN(C)c1ncc(F)c(-c2cnn3ncccc23)n1 — remaining binding (binding; 1 µM): 100%
O=C(NCC1CCOCC1)c1n[nH]cc1NC(=O)c1c(F)cccc1F — remaining binding (binding, competition with immobilised ligand; 1 µM): 100%
Nc1ncc2c(n1)-c1c([nH]c3ccc(C#CC4CC4)cc13)CCCC2 — remaining binding (binding, competition with immobilised ligand; 1 µM): 78%
COc1ccc2cc(OCC3(C(=O)O)CN(C(=O)c4ccc(F)cc4)C3)ccc2c1 — remaining binding (cell-free assay, competition with immobilised ligand; 1 µM): 100%
CN(CCCC(F)(F)F)c1nccc(-c2cnn3ncccc23)n1 — remaining binding (binding; 1 µM): 100%
CNC(=O)[C@@H]1CC[C@@H](n2c(-c3ccc4cnccc4c3)nc3ccc(C(=O)NCc4cccc(C(N)=O)c4)cc32)C1 — remaining binding (binding, competition with immobilised ligand; 1 µM): 92%
C[C@@H]1CCN(c2nccc(-c3cnn4ncccc34)n2)C1 — remaining binding (binding; 1 µM): 84%
COc1cnc(Nc2cccc(S(N)(=O)=O)c2)nc1N1CCN(c2ccccc2)C(=O)C1 — remaining binding (binding, competition with immobilised ligand; 1 µM): 98%
CCOCCn1cc(C(=O)Nc2ccc(-n3nc(-c4cccnc4)cc3C(F)(F)F)cn2)ccc1=O — remaining binding (cell-free assay, competition with immobilised ligand; 1 µM): 76%
COc1ncc2cc3ccccc3nc2c1C#N — remaining binding (cell-free assay, competition with immobilised ligand; 5 µM): 100%
N[C@H]1CCN(c2nccc(-c3cnn4ncccc34)n2)C1 — remaining binding (binding; 1 µM): 86%
C[C@H](c1ccc(F)cc1)N(Cc1cccc(C(=O)O)c1)C(=O)c1cnc2ccccc2c1 — remaining binding (cell-free assay, competition with immobilised ligand; 1 µM): 100%
O=C(c1ccc(Nc2ncc(Cl)c(-c3cc4ccccc4s3)n2)cc1)N1CCC(N2CCCC2)CC1 — remaining binding (binding, competition with immobilised ligand; 1 µM): 3.4%
Cc1nc(N2CC[C@@H](O)C2)ncc1-c1cc(C(F)(F)F)cc2[nH]ncc12 — remaining binding (binding, competition with immobilised ligand; 1 µM): 100%
O=C(NCCCN1CCOCC1)c1ccc(Nc2ncc(Cl)c(-c3ccc(Cl)s3)n2)cc1 — remaining binding (binding, competition with immobilised ligand; 1 µM): 39%
CCc1ccccc1C(=O)Nc1n[nH]c2c(C)c(F)c(C3C(C#N)=C(C)N(C)C(C)=C3C#N)cc12 — remaining binding (cell-free assay, competition with immobilised ligand; 1 µM): 100%
Cc1cnn2ncc(-c3ccnc(N(C)C)n3)c2c1 — remaining binding (binding; 1 µM): 99%
O=C1CCc2cc(Nc3cc(OC4CCOCC4)c([N+](=O)[O-])cc3Cl)ccc2N1 — remaining binding (cell-free assay, competition with immobilised ligand; 1 µM): 100%
O=C(c1ccc(Nc2nccc(-c3cc4ccccc4s3)n2)cc1)N1CCC(N2CCCC2)CC1 — remaining binding (binding, competition with immobilised ligand; 1 µM): 12%
CCN1CCN(Cc2ccc(C(=O)Nc3ccc(C)c(Oc4ccc5c(c4)CC(=O)N5)c3)cc2C(F)(F)F)CC1 — remaining binding (binding, competition with immobilised ligand; 1 µM): 100%
CN(C)c1ncnc(-c2ccc3nc(Nc4cc(CN5CCN(C(=O)CC(F)(F)F)CC5)ccn4)[nH]c3c2)c1Cl — remaining binding (cell-free assay, competition with immobilised ligand; 1 µM): 100%
F[C@@H]1CCN(c2nccc(-c3cnn4ncccc34)n2)C1 — remaining binding (binding; 1 µM): 100%
